Key:
Format in all cases: functional
RPMI-8226 = assay: Cytotoxicity against human RPMI8226 cells assessed as cell growth at 10 uM after 48 hrs by SRB assay relative to control; conditions: RPMI-8226, 48 h, read-out: Activity
LOX IMVI = assay: Cytotoxicity against human LOXIMVI cells assessed as cell growth at 10 uM after 48 hrs by SRB assay relative to control; conditions: read-out: Activity
Method in brief: (§1)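 NCI primary screen of about 60 human tumour lines. Cells inoculated and preincubated, then a single test concentration added and cultures incubated 48 h. Result given as percent growth (G%) of treated versus untreated control cells.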

SK-MEL-5 = assay: Cytotoxicity against human SK-MEL-5 cells assessed as cell growth at 10 uM after 48 hrs by SRB assay relative to control; conditions: SK-MEL-5, 48 h, read-out: Activity
NCI/ADR-RES = assay: Cytotoxicity against human NCI/ADR-RES cells assessed as cell growth at 10 uM after 48 hrs by SRB assay relative to control; conditions: read-out: Activity
OVCAR-5 = assay: Cytotoxicity against human OVCAR5 cells assessed as cell growth at 10 uM after 48 hrs by SRB assay relative to control; conditions: OVCAR-5, 48 h, read-out: Activity
OVCAR-4 = assay: Cytotoxicity against human OVCAR4 cells assessed as cell growth at 10 uM after 48 hrs by SRB assay relative to control; conditions: OVCAR-4, 48 h, read-out: Activity
SNB-19 = assay: Cytotoxicity against human SNB19 cells assessed as cell growth at 10 uM after 48 hrs by SRB assay relative to control; conditions: SNB-19, 48 h, read-out: Activity
SK-MEL-28 = assay: Cytotoxicity against human SK-MEL-28 cells assessed as cell growth at 10 uM after 48 hrs by SRB assay relative to control; conditions: SK-MEL-28, 48 h, read-out: Activity
T47D = assay: Cytotoxicity against human T47D cells assessed as cell growth at 10 uM after 48 hrs by SRB assay relative to control; conditions: read-out: Activity
Method in brief: (§2)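 NCI single-dose primary screen across about 60 human tumour lines. Each line was inoculated and preincubated on microtiter plates, then exposed to one concentration of agent for 48 h. Growth is reported as percent growth (G%) of treated cells versus untreated control cells.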

M14 = assay: Cytotoxicity against human M14 cells assessed as cell growth at 10 uM after 48 hrs by SRB assay relative to control; conditions: M14, 48 h, read-out: Activity; method in brief: as §1
NCI-H522 = assay: Cytotoxicity against human NCI-H522 cells assessed as cell growth at 10 uM after 48 hrs by SRB assay relative to control; conditions: NCI-H522, 48 h, read-out: Activity
U-251 = assay: Cytotoxicity against human U251 cells assessed as cell growth at 10 uM after 48 hrs by SRB assay relative to control; conditions: U-251, 48 h, read-out: Activity; method in brief: as §2
SF-268 = assay: Cytotoxicity against human SF268 cells assessed as cell growth at 10 uM after 48 hrs by SRB assay relative to control; conditions: SF-268, 48 h, read-out: Activity
NCI-H322M = assay: Cytotoxicity against human NCI-H322M cells assessed as cell growth at 10 uM after 48 hrs by SRB assay relative to control; conditions: read-out: Activity
DU-145 = assay: Cytotoxicity against human DU145 cells assessed as cell growth at 10 uM after 48 hrs by SRB assay relative to control; conditions: DU-145, 48 h, read-out: Activity; method in brief: as §1
UO-31 = assay: Cytotoxicity against human UO31 cells assessed as cell growth at 10 uM after 48 hrs by SRB assay relative to control; conditions: UO-31, 48 h, read-out: Activity; method in brief: as §2
SR = assay: Cytotoxicity against human SR cells assessed as cell growth at 10 uM after 48 hrs by SRB assay relative to control; conditions: read-out: Activity; method in brief: as §2
MOLT-4 = assay: Cytotoxicity against human MOLT4 cells assessed as cell growth at 10 uM after 48 hrs by SRB assay relative to control; conditions: MOLT-4, 48 h, read-out: Activity
SF-539 = assay: Cytotoxicity against human SF539 cells assessed as cell growth at 10 uM after 48 hrs by SRB assay relative to control; conditions: SF-539, 48 h, read-out: Activity
RXF 393 = assay: Cytotoxicity against human RXF393 cells assessed as cell growth at 10 uM after 48 hrs by SRB assay relative to control; conditions: RXF 393, 48 h, read-out: Activity
Hs-578T = assay: Cytotoxicity against human Hs578T cells assessed as cell growth at 10 uM after 48 hrs by SRB assay relative to control; conditions: read-out: Activity; method in brief: as §1
IGROV-1 = assay: Cytotoxicity against human IGROV1 cells assessed as cell growth at 10 uM after 48 hrs by SRB assay relative to control; conditions: IGROV-1, 48 h, read-out: Activity; method in brief: as §1
A549 = assay: Cytotoxicity against human A549 cells assessed as cell growth at 10 uM after 48 hrs by SRB assay relative to control; conditions: A549, 48 h, read-out: Activity; method in brief: as §1
HT-29 = assay: Cytotoxicity against human HT-29 cells assessed as cell growth at 10 uM after 48 hrs by SRB assay relative to control; conditions: HT-29, 48 h, read-out: Activity; method in brief: as §1
SK-OV-3 = assay: Cytotoxicity against human SKOV3 cells assessed as cell growth at 10 uM after 48 hrs by SRB assay relative to control; conditions: SK-OV-3, 48 h, read-out: Activity
HL-60(TB) = assay: Cytotoxicity against human HL-60(TB) cells assessed as cell growth at 10 uM after 48 hrs by SRB assay relative to control; conditions: HL-60, 48 h, read-out: Activity
CCRF-CEM = assay: Cytotoxicity against human CCRF-CEM cells assessed as cell growth at 10 uM after 48 hrs by SRB assay relative to control; conditions: read-out: Activity; method in brief: as §1
HOP-92 = assay: Cytotoxicity against human HOP92 cells assessed as cell growth at 10 uM after 48 hrs by SRB assay relative to control; conditions: HOP-92, 48 h, read-out: Activity; method in brief: as §1
NCI-H460 = assay: Cytotoxicity against human NCI-H460 cells assessed as cell growth at 10 uM after 48 hrs by SRB assay relative to control; conditions: NCI-H460, 48 h, read-out: Activity
ACHN = assay: Cytotoxicity against human ACHN cells assessed as cell growth at 10 uM after 48 hrs by SRB assay relative to control; conditions: read-out: Activity; method in brief: as §1
SF-295 = assay: Cytotoxicity against human SF295 cells assessed as cell growth at 10 uM after 48 hrs by SRB assay relative to control; conditions: SF-295, 48 h, read-out: Activity
UACC-257 = assay: Cytotoxicity against human UACC257 cells assessed as cell growth at 10 uM after 48 hrs by SRB assay relative to control; conditions: UACC-257, 48 h, read-out: Activity; method in brief: as §2
EKVX = assay: Cytotoxicity against human EKVX cells assessed as cell growth at 10 uM after 48 hrs by SRB assay relative to control; conditions: read-out: Activity; method in brief: as §1
UACC-62 = assay: Cytotoxicity against human UACC62 cells assessed as cell growth at 10 uM after 48 hrs by SRB assay relative to control; conditions: UACC-62, 48 h, read-out: Activity; method in brief: as §2

## CSC1=Nc2c(c(C)c(C)n2CCCC(=O)NCCc2cnc[nH]2)C2=NC(=O)CN12
RPMI-8226
  growth at 10 µM: 87%
LOX IMVI
  growth at 10 µM: 102%
SK-MEL-5
  growth at 10 µM: 101%
NCI/ADR-RES
  growth at 10 µM: 110%
OVCAR-5
  growth at 10 µM: 116%
OVCAR-4
  growth at 10 µM: 93%
SNB-19
  growth at 10 µM: 102%
SK-MEL-28
  growth at 10 µM: 113%
T47D
  growth at 10 µM: 101%
M14
  growth at 10 µM: 102%
NCI-H522
  growth at 10 µM: 83%
U-251
  growth at 10 µM: 101%
SF-268
  growth at 10 µM: 130%
NCI-H322M
  growth at 10 µM: 111%
DU-145
  growth at 10 µM: 149%
UO-31
  growth at 10 µM: 85%
SR
  growth at 10 µM: 126%
MOLT-4
  growth at 10 µM: 97%
SF-539
  growth at 10 µM: 97%
RXF 393
  growth at 10 µM: 116%
Hs-578T
  growth at 10 µM: 117%
IGROV-1
  growth at 10 µM: 94%
A549
  growth at 10 µM: 101%
HT-29
  growth at 10 µM: 95%
SK-OV-3
  growth at 10 µM: 127%
HL-60(TB)
  growth at 10 µM: 100%
CCRF-CEM
  growth at 10 µM: 104%
HOP-92
  growth at 10 µM: 91%
NCI-H460
  growth at 10 µM: 101%
ACHN
  growth at 10 µM: 112%
SF-295
  growth at 10 µM: 106%
UACC-257
  growth at 10 µM: 114%
EKVX
  growth at 10 µM: 99%
UACC-62
  growth at 10 µM: 100%
